B1: Osa-1-4 twister ribozyme (parent)
chain: CCGCCUAACACUGCCAAUGCCGGUCCCAAGCCCGGAUAAAAGUGGAGGGGGCGG

Variants of: B1
Assay: self-cleavage, relative activity (ratio to wild type); higher = more cleavage; co-transcriptional
Procedure, shortened: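 For each read, cleavage status was taken from whether upstream sequence was present. The reads came from an Oryza sativa twister ribozyme of 54 nucleotides, whose DNA template was synthesised with 97 % wild-type base and 1 % of each other base at the 48 positions downstream of the cleavage site. The template was transcribed in vitro at 37 °C for 2 h with co-transcriptional self-cleavage, and the RNA was reverse-transcribed using a template-switching oligonucleotide, PCR-amplified and deep-sequenced. Relative activity is the fraction cleaved normalised to wild type.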

| Variant | self-cleavage |
| --- | --- |
| CCGCCUAACACCGCCAAUGCCCGUCCCAAGCCCGGAUAAAAGUGGAGGGGGCGG | 0.07 |
| CCGCCUAACACGGCCAAUGCCCGUCCCAAGCCCGGAUAAAAGUGGAGGGGGCGG | 0.03 |
| CCGCCUAACACAGCCAAUGCCCGUCCCAAGCCCGGAUAAAAGUGGAGGGGGCGG | 0.05 |
| CCGCCUAACACUGCCAAUGCCAGUCCCAAGCCCGGAUAAAAGUGGAGCGGGCGG | 0.09 |
| CCGCCUAACACUGCCAAUGCCAGUCCCAAGCCCGGAUAAAAGUGGAGUGGGCGG | 0.08 |
| CCGCCUAACACUGCCAAUGCCAGUCCCAAGCCCGGAUAAAAGUGGAGAGGGCGG | 0.08 |
| CCGCCUAACACUGCCAAUGCCUGUCCCAAACCCGGAUAAAAGUGGAGGGGGCGG | 0.03 |
| CCGCCUAACACUGCCAAUGCCCGUCCCAAGCCCGGAUAAAAGUGGAGGGGCCGG | 0.03 |
| CCGCCUAACACUGCCAAUGCCCGUCCCAAGCCCGGAUAAAAGUGGAGGGGACGG | 0.04 |
| CCGCCUAACACUGCCAAUGCCCGUCCCAAGCCCGGAUAAAAGUGGAGGGGUCGG | 0.04 |
| CCGCCUAACACUGCCAAUGCCCGUCCCAAGCCCGGAUAAAAGUGGAGGGCGCGG | 0.05 |
| CCGCCUAACACUGCCAAUGCCCGUCCCAAGCCCGGAUAAAAGUGGAGGGAGCGG | 0.34 |
| CCGCCUAACACUGCCAAUGCCCGUCCCAAGCCCGGAUAAAAGUGGAGGGUGCGG | 0.11 |
| CCGCCUAACACUGCCAAUGCCUCUCCCAAGCCCGGAUAAAAGUGGAGGGGGCGG | 0.04 |
| CCGCCUAACACUGCCAAUGCCUUUCCCAAGCCCGGAUAAAAGUGGAGGGGGCGG | 0.07 |
| CCGCCUAACACUGCCAAUGCCUAUCCCAAGCCCGGAUAAAAGUGGAGGGGGCGG | 0.08 |
| CCGCCUAACACUGCCAAUGCCCGUCCCAAGCCCGGAUAAAAUUGGAGGGGGCGG | 0.02 |
| CCGCCUAACACUGCCAAUGCCCGUCCCAAGCCCGGAUAAAACUGGAGGGGGCGG | 0.04 |
| CCGCCUAACACUGCCAAUGCCCGUCCCAAGCCCGGAUAAAAAUGGAGGGGGCGG | 0.03 |
| CCGCCUAACACUGCCAAUGCCAGUCCCAAGCCCGGAUAAAAGUGGAGGUGGCGG | 0.09 |
| CCGCCUAACACUGCCAAUGCCAGUCCCAAGCCCGGAUAAAAGUGGAGGCGGCGG | 0.08 |
| CCGCCUAACACUGCCAAUGCCAGUCCCAAGCCCGGAUAAAAGUGGAGGAGGCGG | 0.12 |
| CCGCCUAACACUGCCAAUGCCCGUCCCAAGCCCGGAUAAAAGGGGAGGGGGCGG | 0.04 |
| CCGCCUAACACUGCCAAUGCCCGUCCCAAGCCCGGAUAAAAGCGGAGGGGGCGG | 0.03 |
| CCGCCUAACACUGCCAAUGCCCGUCCCAAGCCCGGAUAAAAGAGGAGGGGGCGG | 0.04 |

| Variant | self-cleavage |
| --- | --- |
| CCGCCUAACACUGCCAAUGCCAGUCCCAAGCCCGGAUAAAAGAGGAGGGGGCGG | 0.3 |
| CCGCCUAACACUGCCAAUGCCAGUCCCAAGCCCGGAUAAAAGCGGAGGGGGCGG | 0.18 |
| CCGCCUAACACUGCCAAUGCCAGUCCCAAGCCCGGAUAAAAGGGGAGGGGGCGG | 0.1 |
| CCGCCUAACACUGCCAAUGCCCGUCCCAAGCCCGGAGAAAAGUGGAGGGGGCGG | 0.17 |
| CCGCCUAACACUGCCAAUGCCCGUCCCAAGCCCGGAAAAAAGUGGAGGGGGCGG | 0.14 |
| CCGCCUAACACUGCCAAUGCCCGUCCCAAGCCCGGACAAAAGUGGAGGGGGCGG | 0.14 |
| CCGCCUAACACUGCCAAUGCCAGUCCCAAGCCCGGAUAAAAGUGGAGGGGGCUG | 0.14 |
| CCGCCUAACACUGCCAAUGCCAGUCCCAAGCCCGGAUAAAAGUGGAGGGGGCCG | 0.09 |
| CCGCCUAACACUGCCAAUGCCAGUCCCAAGCCCGGAUAAAAGUGGAGGGGGCAG | 0.51 |
| CCGCCUAACACUGCCAAUGCCCGUCCCAAGCCCGGAUAAAAGUGAAGGGGGCGG | 0.03 |
| CCGCCUAACACUGCCAAUGCCCGUCCCAAGCCCGGAUAAAAGUGCAGGGGGCGG | 0.02 |
| CCGCCUAACACUGCCAAUGCCCGUCCCAAGCCCGGAUAAAAGUGUAGGGGGCGG | 0.03 |
| CCGCCUAACACUGCCAAUGCCAGUCCCAAGCCCGGAUAAAAGUGGAGGGUGCGG | 0.94 |
| CCGCCUAACACUGCCAAUGCCAGUCCCAAGCCCGGAUAAAAGUGGAGGGAGCGG | 1 |
| CCGCCUAACACUGCCAAUGCCAGUCCCAAGCCCGGAUAAAAGUGGAGGGCGCGG | 0.68 |
| CCGCCUAACACUGCCAAUGCCCGUCCCAAGCCCCGAUAAAAGUGGAGGGGGCGG | 0.05 |
| CCGCCUAACACUGCCAAUGCCCGUCCCAAGCCCAGAUAAAAGUGGAGGGGGCGG | 0.05 |
| CCGCCUAACACUGCCAAUGCCCGUCCCAAGCCCUGAUAAAAGUGGAGGGGGCGG | 0.05 |
| CCGCCUAACACUGCCAAUGCCCGUCCCAAGCCCGGAUAAAAGUGGAGGGGGCCG | 0.03 |
| CCGCCUAACACUGCCAAUGCCCGUCCCAAGCCCGGAUAAAAGUGGAGGGGGCUG | 0.04 |
| CCGCCUAACACUGCCAAUGCCCGUCCCAAGCCCGGAUAAAAGUGGAGGGGGCAG | 0.06 |
| CCGCCUAACACUGCCAAUGCCCGUCCCAAGCCCGGAUAAAAGUGGAGGGGGCGU | 0.16 |
| CCGCCUAACACUGCCAAUGCCCGUCCCAAGCCCGGAUAAAAGUGGAGGGGGCGC | 0.15 |
| CCGCCUAACACUGCCAAUGCCCGUCCCAAGCCCGGAUAAAAGUGGAGGGGGCGA | 0.08 |
| CCGCCUAACACUGCCAAUGCCAGUCCCAAGCCCGGAUAAAAGUGGAGGGGUCGG | 0.67 |

| Variant | self-cleavage |
| --- | --- |
| CCGCCUAACACUGCCAAUGCCAGUCCCAAGCCCGGAUAAAAGUGGAGGGGCCGG | 0.14 |
| CCGCCUAACACUGCCAAUGCCAGUCCCAAGCCCGGAUAAAAGUGGAGGGGACGG | 0.2 |
| CCGCCUAACACUGCCAAUGCCCGUCCCAAGCCCGGAUAAAAGUGGACGGGGCGG | 0.02 |
| CCGCCUAACACUGCCAAUGCCCGUCCCAAGCCCGGAUAAAAGUGGAUGGGGCGG | 0.04 |
| CCGCCUAACACUGCCAAUGCCCGUCCCAAGCCCGGAUAAAAGUGGAAGGGGCGG | 0.03 |
| CCGCCUAACACCGCCAAUGCCAGUCCCAAGCCCGGAUAAAAGUGGAGGGGGCGG | 0.21 |
| CCGCCUAACACGGCCAAUGCCAGUCCCAAGCCCGGAUAAAAGUGGAGGGGGCGG | 0.08 |
| CCGCCUAACACAGCCAAUGCCAGUCCCAAGCCCGGAUAAAAGUGGAGGGGGCGG | 0.35 |
| CCGCCUAACACUGCCAAUGCCAGGCCCAAGCCCGGAUAAAAGUGGAGGGGGCGG | 0.13 |
| CCGCCUAACACUGCCAAUGCCAGACCCAAGCCCGGAUAAAAGUGGAGGGGGCGG | 0.36 |
| CCGCCUAACACUGCCAAUGCCAGCCCCAAGCCCGGAUAAAAGUGGAGGGGGCGG | 0.16 |
| CCGCCUAACACUGCCAAUGCCCCUCCCAAGCCCGGAUAAAAGUGGAGGGGGCGG | 0.02 |
| CCGCCUAACACUGCCAAUGCCCUUCCCAAGCCCGGAUAAAAGUGGAGGGGGCGG | 0.03 |
| CCGCCUAACACUGCCAAUGCCCAUCCCAAGCCCGGAUAAAAGUGGAGGGGGCGG | 0.06 |
| CCGCCUAACACUGCCAAUGCCCGUCCCAAGCCCGAAUAAAAGUGGAGGGGGCGG | 0.03 |
| CCGCCUAACACUGCCAAUGCCCGUCCCAAGCCCGCAUAAAAGUGGAGGGGGCGG | 0.03 |
| CCGCCUAACACUGCCAAUGCCCGUCCCAAGCCCGUAUAAAAGUGGAGGGGGCGG | 0.04 |
| CCGCCUAACACUGCCAAUGCCCGUCCCAAUCCCGGAUAAAAGUGGAGGGGGCGG | 0.02 |
| CCGCCUAACACUGCCAAUGCCCGUCCCAACCCCGGAUAAAAGUGGAGGGGGCGG | 0.02 |
| CCGCCUAACACUGCCAAUGCCCGUCCCAAACCCGGAUAAAAGUGGAGGGGGCGG | 0.03 |
| CCGCCUAACACUGCCAAGGCCCGUCCCAAGCCCGGAUAAAAGUGGAGGGGGCGG | 0.17 |
| CCGCCUAACACUGCCAACGCCCGUCCCAAGCCCGGAUAAAAGUGGAGGGGGCGG | 0.1 |
| CCGCCUAACACUGCCAAAGCCCGUCCCAAGCCCGGAUAAAAGUGGAGGGGGCGG | 0.14 |
| CCGCCUAACACUGCCAAUGCCAGUCCCAAGCCCGGAUAAAAGUGGAUGGGGCGG | 0.12 |
| CCGCCUAACACUGCCAAUGCCAGUCCCAAGCCCGGACAAAAGUGGAGGGGGCGG | 1.01 |

| Variant | self-cleavage |
| --- | --- |
| CCGCCUAACACUGCCAAUGCCAGUCCCAAGCCCGGAAAAAAGUGGAGGGGGCGG | 1.06 |
| CCGCCUAACACUGCCAAUGCCAGUCCCAAGCCCGGAGAAAAGUGGAGGGGGCGG | 1 |
| CCGCCUAACACUGCCAAUGCCCGCCCCAAGCCCGGAUAAAAGUGGAGGGGGCGG | 0.03 |
| CCGCCUAACACUGCCAAUGCCCGACCCAAGCCCGGAUAAAAGUGGAGGGGGCGG | 0.04 |
| CCGCCUAACACUGCCAAUGCCCGGCCCAAGCCCGGAUAAAAGUGGAGGGGGCGG | 0.03 |
| CCGCCUAACACUGCCAAUGCCAGUCCCAAGCCCGGAUAAAAGUGGAGGGGGCGC | 0.82 |
| CCGCCUAACACUGCCAAUGCCAGUCCCAAGCCCGGAUAAAAGUGGAGGGGGCGU | 0.84 |
| CCGCCUAACACUGCCAAUGCCAGUCCCAAGCCCGGAUAAAAGUGGAGGGGGCGA | 0.77 |
| CCGCCUAACACUGCCAAUGCCCGUCCCAAGCCCGGAUAAAAGUGGAGUGGGCGG | 0.02 |
| CCGCCUAACACUGCCAAUGCCCGUCCCAAGCCCGGAUAAAAGUGGAGAGGGCGG | 0.02 |
| CCGCCUAACACUGCCAAUGCCCGUCCCAAGCCCGGAUAAAAGUGGAGCGGGCGG | 0.02 |
| CCGCCUAACACUGCCAAUGCCCGUCCCAAGCCCGGAUAAAAGUGGAGGGGGCGG | 0.19 |
| CCGCCUAACACUGCCAAUGCCUGUCCCAAGCCCGGAUAAAAGUGGAGGGGGCGG | 0.93 |
| CCGCCUAACACUGCCAAUGCCCGUCCCAAGCCCGGAUAAAAGUCGAGGGGGCGG | 0.06 |
| CCGCCUAACACUGCCAAUGCCCGUCCCAAGCCCGGAUAAAAGUAGAGGGGGCGG | 0.07 |
| CCGCCUAACACUGCCAAUGCCCGUCCCAAGCCCGGAUAAAAGUUGAGGGGGCGG | 0.07 |
| CCGCCUAACACUGCCAAGGCCAGUCCCAAGCCCGGAUAAAAGUGGAGGGGGCGG | 0.94 |
| CCGCCUAACACUGCCAAAGCCAGUCCCAAGCCCGGAUAAAAGUGGAGGGGGCGG | 1.02 |
| CCGCCUAACACUGCCAACGCCAGUCCCAAGCCCGGAUAAAAGUGGAGGGGGCGG | 0.98 |
| CCGCCUAACACUGCCAAUGCCCGUCCCAAGCCCGGAUAAAAGUGGAGGUGGCGG | 0.03 |
| CCGCCUAACACUGCCAAUGCCCGUCCCAAGCCCGGAUAAAAGUGGAGGAGGCGG | 0.03 |
| CCGCCUAACACUGCCAAUGCCCGUCCCAAGCCCGGAUAAAAGUGGAGGCGGCGG | 0.03 |
